In data set [1] the test system is Trichomonas vaginalis. The data set can be described thus: Antiparasitic activity against Trichomonas vaginalis GT3 trophozoites after 48 hrs by […]. The data set is classed as functional, organism-based. As to conditions: GT3, 48 h. The essentials: (§1)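 Axenic trophozoites grown in modified TYI-S-33 with 10% calf serum and bovine bile; exposed 48 h at 37 °C to increasing compound concentrations, DMSO as negative control. Then washed, subcultured 48 h in fresh drug-free medium and counted. IC50 by Probit analysis; triplicate, repeated at least twice.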

Data set [2] in a line: Cytotoxicity against MDCK cells after 72 hrs by MTT assay. The data set is classed as cell-based, Canis lupus familiaris. The conditions noted are these: dog. The essentials:
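MDCK cells in DMEM with 10% FBS and penicillin/streptomycin, 37 °C, 5% CO2. 1.5×10⁴ cells/well seeded; above 80% confluence, medium replaced and compounds added from 6.25 upward, DMSO final 0.05%. After 72 h, MTT added for 4 h at 37 °C. Formazan dissolved in acidified isopropanol (0.4 N HCl), OD 540 nm; untreated cells as negative control; CC50 calculated.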

A short description of data set [3]: Selectivity index, ratio of CC50 for MDCK cells to IC50 for Trichomonas vaginalis GT3 trophozoites. The data set is classed as functional.
Data set [4] is described as follows: Selectivity index, ratio of CC50 for MDCK cells to IC50 for Giardia intestinalis IMSS:0696 trophozoites. The class given is functional.
Data set [5] is described as follows: Selectivity index, ratio of CC50 for MDCK cells to IC50 for Entamoeba histolytica HM-1:IMSS trophozoites. The class given is functional.
For data set [6], the system named is Giardia intestinalis. The data set can be described thus: Antiparasitic activity against Giardia intestinalis IMSS:0696 trophozoites after 48 hrs by […]. The data set is classed as functional, organism-based. As to conditions: Giardia duodenalis, IMSS:0696, 48 h. The essentials:
as §1

The test system of data set [7] is Entamoeba histolytica. Kind of data set: Amebicidal activity against Entamoeba histolytica HM-1:IMSS trophozoites after 48 hrs by […]. The data set is classed as functional, organism-based. Put shortly:
as §1

Data set [8] deals with Giardia intestinalis. Kind of data set: Ratio of 2-methyl-4(5)-nitroimidazole IC50 to compound IC50 for Giardia intestinalis IMSS:0696 trophozoites. The class given is functional, Giardia duodenalis.
In data set [9] the test system is Giardia intestinalis. The data set can be described thus: Ratio of Benznidazole IC50 to compound IC50 for Giardia intestinalis IMSS:0696 trophozoites. The class given is functional, Giardia duodenalis.
Data set [10] has as its system Trichomonas vaginalis. Kind of data set: Ratio of Benznidazole IC50 to compound IC50 for Trichomonas vaginalis GT3 trophozoites. The data set is classed as functional.
Data set [11] concerns Trichomonas vaginalis. Kind of data set: Ratio of 2-methyl-4(5)-nitroimidazole IC50 to compound IC50 for Trichomonas vaginalis GT3 trophozoites. The class given is functional.
Data set [12] deals with Entamoeba histolytica. Kind of data set: Ratio of 2-methyl-4(5)-nitroimidazole IC50 to compound IC50 for Entamoeba histolytica HM-1:IMSS trophozoites. The class given is functional.

What is called IC50 is the point on the concentration scale where inhibition reaches its midpoint. A lower IC50 goes with inhibition by little substance. The CC50 is the concentration at which the toxic effect on the cells reaches its halfway point.

In the case of `Cc1nc([N+](=O)[O-])cn1CC(=O)Nc1ccccc1`, the IC50 was 24.6 µM with Trichomonas vaginalis [1], 49.1 µM in the data set with Giardia intestinalis [6] and 26.6 µM with Entamoeba histolytica [7]. Moreover, the cytotoxic concentration (CC50) at 72 h in [2] came to 1140 µM. The “Ratio CC50/IC50” value in [3] is listed as 46; in data set [4] it was 23; in [5] it was 43.

`COc1ccc(S(=O)(=O)n2cc([N+](=O)[O-])nc2C)cc1`: the “Ratio IC50” value in the data set with Giardia intestinalis [8] and in the data set on Giardia intestinalis [9] was 2 each time. Besides, the IC50 in the data set with Trichomonas vaginalis [1] stood at 8.41 µM; in the data set on Giardia intestinalis [6], 6.55 µM; with Entamoeba histolytica [7] it was 8.56 µM. In data set [2], this compound displayed a half-maximal cytotoxic concentration (CC50) at 72 h of 321 µM. Moreover, the “Ratio CC50/IC50” value in [3] worked out at 38; in [4], 49; in data set [5] it was 38.

As to `Cc1nc([N+](=O)[O-])cn1CC(=O)Nc1ccc(F)cc1`, the values for the half-inhibitory concentration (IC50) with Trichomonas vaginalis [1], in the data set on Giardia intestinalis [6] and in the data set with Entamoeba histolytica [7] were 5.61 µM, 21 µM and 11.2 µM, respectively. Half-maximal cytotoxicity in data set [2] (CC50 at 72 h) was put at 828 µM. Also, the figures for the “Ratio CC50/IC50” value in [3], in data set [4] and in [5] were 148, 39 and 74, respectively. Besides, the “Ratio IC50” value in the data set with Trichomonas vaginalis [10] amounted to 3; in the data set on Trichomonas vaginalis [11], 6.

Turning to `O=C(Cn1ccnc1[N+](=O)[O-])NCc1ccccc1` [BENZNIDAZOLE], the IC50 in the data set on Trichomonas vaginalis [1] is 18.6 µM; in the data set with Giardia intestinalis [6] it was 22.6 µM; in the data set on Entamoeba histolytica [7] it was 4.27 µM.

For `Cc1nc([N+](=O)[O-])cn1CC(=O)Nc1cccc(C(F)(F)F)c1`, the IC50 in the data set with Trichomonas vaginalis [1] stood at 67.4 µM; with Giardia intestinalis [6] it was 37.6 µM; in the data set on Entamoeba histolytica [7], 29.1 µM. Also, the CC50 at 72 h in data set [2] came out at 435 µM. Also, the “Ratio CC50/IC50” value in data set [3] amounted to 6; in data set [4], 12; in [5], 15.

Regarding `Cc1ccc(S(=O)(=O)n2cc([N+](=O)[O-])nc2C)cc1`, in the data set on Entamoeba histolytica [12], the “Ratio IC50” value is given as 2. Also, the IC50 in the data set on Trichomonas vaginalis [1] was 9.96 µM; in the data set on Giardia intestinalis [6] it was 14 µM; with Entamoeba histolytica [7], 3.55 µM. Further, the CC50 at 72 h in data set [2] came out at 988 µM. The “Ratio CC50/IC50” value in data set [3] stood at 99; in data set [4] it was 71; in [5], 278.

As for `Cc1nc([N+](=O)[O-])cn1CC(=O)Nc1ccc(Cl)cc1`, the IC50 in the data set with Trichomonas vaginalis [1] stood at 9.18 µM; in the data set with Giardia intestinalis [6], 16 µM; in the data set on Entamoeba histolytica [7] it was 18.1 µM. The compound further had a CC50 at 72 h in data set [2] of 642 µM. The “Ratio CC50/IC50” value is listed as 70 in data set [3], 40 in data set [4] and 35 in [5]. For the same compound, the entries for the “Ratio IC50” value in the data set on Trichomonas vaginalis [10] and with Trichomonas vaginalis [11] were 2 and 5, respectively.

In the case of `Cc1nc([N+](=O)[O-])cn1S(=O)(=O)c1ccc(F)cc1`, the IC50 is 11.5 µM with Trichomonas vaginalis [1], 10.6 µM with Giardia intestinalis [6] and 4.44 µM in the data set with Entamoeba histolytica [7]. In [2], this compound had a CC50 at 72 h of 813 µM. For the same compound, the “Ratio CC50/IC50” value in data set [3] stood at 71; in data set [4], 77; in data set [5], 183.

Take `Cc1nc([N+](=O)[O-])cn1S(=O)(=O)c1ccc(Cl)cc1`: the figures for the IC50 with Trichomonas vaginalis [1], in the data set with Giardia intestinalis [6] and in the data set on Entamoeba histolytica [7] were 7.62 µM, 15.3 µM and 4.03 µM, respectively. The compound further returned a CC50 at 72 h in data set [2] of 578 µM. Moreover, the “Ratio CC50/IC50” value in data set [3] is 76; in data set [4], 38; in data set [5] it was 144.

Regarding `Cc1nc([N+](=O)[O-])cn1CC(=O)Nc1ccc(C#N)cc1`, the IC50 turned out to be 14.2 µM in the data set with Trichomonas vaginalis [1], 11.2 µM in the data set with Giardia intestinalis [6] and 41.2 µM in the data set with Entamoeba histolytica [7]. For the same compound, the CC50 at 72 h in data set [2] was 672 µM. The “Ratio CC50/IC50” value in data set [3] is given as 47; in data set [4], 60; in data set [5], 16. The “Ratio IC50” value in the data set with Trichomonas vaginalis [11] is reported as 3; in the data set on Giardia intestinalis [9] it was 2.

`Cc1nc([N+](=O)[O-])cn1S(=O)(=O)c1ccccc1`: the IC50 in the data set with Trichomonas vaginalis [1] amounted to 12.5 µM; in the data set with Giardia intestinalis [6], 12 µM; in the data set on Entamoeba histolytica [7], 6.74 µM. This compound also returned a CC50 at 72 h in [2] of 1270 µM. Besides, the “Ratio CC50/IC50” value in data set [3] is 101; in data set [4], 106; in data set [5], 188.

Consider `Cc1nc([N+](=O)[O-])cn1CC(=O)Nc1ccc([N+](=O)[O-])cc1`, for which the IC50 in the data set with Trichomonas vaginalis [1] was 6.63 µM; in the data set with Giardia intestinalis [6] it was 15.4 µM; in the data set with Entamoeba histolytica [7] it was 15.3 µM. The CC50 at 72 h in data set [2] is 798 µM. For the same compound, the “Ratio CC50/IC50” value came out at 120 in data set [3], 52 in [4] and 52 in data set [5].

On to `Cc1nc([N+](=O)[O-])cn1CC(=O)NCc1ccccc1`, for which the figures for the “Ratio IC50” value with Entamoeba histolytica [12], in the data set on Trichomonas vaginalis [10] and with Trichomonas vaginalis [11] were 2, 2 and 5, respectively. Moreover, the IC50 in the data set on Trichomonas vaginalis [1] came to 7.98 µM; in the data set with Giardia intestinalis [6], 17.7 µM; with Entamoeba histolytica [7] it was 3.96 µM. Half-maximal cytotoxicity in [2] (CC50 at 72 h) was put at 77.5 µM. Besides, the “Ratio CC50/IC50” value in data set [3] stood at 10; in data set [4] it was 4; in data set [5], 20.

Turning to `Cc1nc([N+](=O)[O-])cn1S(=O)(=O)c1ccc([N+](=O)[O-])cc1`, the “Ratio IC50” value in the data set on Giardia intestinalis [8] was 2; in the data set with Trichomonas vaginalis [10] it was 6; in the data set on Trichomonas vaginalis [11] it was 14; with Giardia intestinalis [9], 2. For the same compound, the IC50 in the data set with Trichomonas vaginalis [1] is 2.93 µM; in the data set on Giardia intestinalis [6] it was 7.5 µM; in the data set with Entamoeba histolytica [7], 7.28 µM. The CC50 at 72 h in [2] is 611 µM. Besides, the entries for the “Ratio CC50/IC50” value in data set [3], in [4] and in [5] were 209, 82 and 84, respectively.

As to `CC(=O)Nc1ccc(S(=O)(=O)n2cc([N+](=O)[O-])nc2C)cc1`, in the data set on Entamoeba histolytica [12], the “Ratio IC50” value came to 2. Further, the IC50 with Trichomonas vaginalis [1] is 8.73 µM; in the data set with Giardia intestinalis [6], 20.2 µM; with Entamoeba histolytica [7] it was 3.89 µM. This compound also yielded a CC50 at 72 h in data set [2] of 1030 µM. Besides, the figures for the “Ratio CC50/IC50” value in data set [3], in data set [4] and in [5] were 118, 51 and 265, respectively.

`Cc1ncc([N+](=O)[O-])n1CCO` [METRONIDAZOLE]: the values for the IC50 in the data set with Trichomonas vaginalis [1] and in the data set on Giardia intestinalis [6] were 0.29 µM and 5.36 µM, respectively. Also, in data set [2], the midpoint of cytotoxicity, the CC50 at 72 h, lay at 68 µM.

In the case of `Cc1nc([N+](=O)[O-])cn1CC(=O)Nc1c(Cl)cccc1Cl`, the IC50 in the data set with Trichomonas vaginalis [1] is 37 µM; in the data set on Giardia intestinalis [6] it was 22 µM; in the data set with Entamoeba histolytica [7] it was 25.3 µM. Besides, in [2], the CC50 at 72 h was determined as 396 µM. For the same compound, the “Ratio CC50/IC50” value in data set [3] was 11; in data set [4], 18; in data set [5] it was 16.
